# Reference: ChEMBL document CHEMBL1156231, “Alkylation of a human telomere sequence by heterotrimeric chlorambucil PI polyamide conjugates” (Bioorg Med Chem, 2010)
# The source made the active and inactive calls. The rule behind the calls is not given here.
# Experiments:
# Nucleic Acid [1] = assay: Binding affinity to human telomeric DNA expressed in Escherichia coli DH5alpha assessed as alkylation of G and C rich strand at 10 nM after 24 hrs by PAGE analysis
# How it was run: (§1)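 5'-Texas Red-labelled telomere-containing DNA fragment (insert cloned and propagated in E. coli DH5a, PCR-amplified, purified), alkylated with conjugate at various concentrations in 5 mM sodium phosphate buffer pH 7.0, 10% DMF, room temperature, 24 h. Reaction stopped with calf thymus DNA and heating 95 °C, 5 min. Alkylation sites read by high-resolution denaturing polyacrylamide gel electrophoresis.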
# Nucleic Acid [2] = assay: Binding affinity to human telomeric DNA expressed in Escherichia coli DH5alpha assessed as alkylation of G rich 5^-GGTTAGGGTTA-3^ strand at 50 to 200 nM after 24 hrs by PAGE; how it was run: as §1
# Nucleic Acid [3] = assay: Binding affinity to human telomeric DNA expressed in Escherichia coli DH5alpha assessed as alkylation of complementary C rich site at 50 to 200 nM after 24 hrs by PAGE analysis; how it was run: as §1
smiles,measurement,setting,value
CN(C)CCCNC(=O)c1nc(NC(=O)c2nc(NC(=O)c3nc(NC(=O)CCNC(=O)CCNC(=O)c4nc(NC(=O)c5nc(NC(=O)c6nc(NC(=O)CCCc7ccc(N(CCCl)CCCl)cc7)cn6C)cn5C)cn4C)cn3C)cn2C)cn1C,Activity,Nucleic Acid [1],Active
same,Activity,Nucleic Acid [2],inactive
same,Activity,Nucleic Acid [3],Active
